These results are taken from ChEMBL document CHEMBL3621084, “Discovery of 2-Pyridinone Aminals: A Prodrug Strategy to Advance a Second Generation of HIV-1 Integrase Strand Transfer Inhibitors” (J Med Chem, 2015).

In data set [1] the test system is Canis familiaris. Kind of data set: AUC (0 to infinity) in beagle dog assessed as (1R,2R,5S)-8'-(3-chloro-4-fluorobenzyl)-6'-hydroxy-2'-((S)-2-hydroxypropyl)-9',10'-dihydro-1'H-spiro[bicyclo[3.1.0]hexane-2,3'-imidazo[5,1-a][2,6]naphthyridine]-1',5',7'(2'H,8'H)-trione level at 100 mg/kg, po by LC-MS/MS method. It counts as ADME, organism-based, Canis lupus familiaris. The arrangement: dose 100 mg/kg, time infinity, route oral. The conditions noted are these: in vivo. The method, boiled down:
(§1)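 Oral rising-dose studies were run in beagle dogs with prodrugs, at doses normalized to account for the promoiety so that they give the actual parent dose administered. The read-out was plasma exposure (AUC) of the parent compound.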

A short description of data set [2]: Stability in SGF at pH 1.8 at 37 °C incubated for 4 hrs.
The nature of data set [3]: Solubility in FaSSiF at pH 6.5 at room temperature incubated for 4 hrs. It counts as physicochemical.
Data set [4] in a line: Stability in FaSSiF at pH 6.5 at 37 °C incubated for 4 hrs.
The test system of data set [5] is Human immunodeficiency virus 1. Kind of data set: Antiviral activity against HIV1 infected in human MT4 cells expressing GFP incubated for 48 to 72 hrs in absence of 50% normal human serum by multiple round viral replication kinetics assay. It counts as functional.
The subject of data set [6] is Human immunodeficiency virus 1. As to the kind of experiment: Antiviral activity against HIV1 infected in human MT4 cells expressing GFP incubated for 48 to 72 hrs in presence of 50% normal human serum by multiple round viral replication kinetics assay. It counts as functional.
Data set [7] in a line: AUC (0 to infinity) in portal vein of portal vein-cannulated beagle dog assessed as (1R,2S,5R)-8'-(3-chloro-4-fluorobenzyl)-6'-hydroxy-1-(hydroxymethyl)-2'-methyl-9',10'-dihydro-1'H-spiro[bicyclo[3.1.0]hexane-2,3'-imidazo[5,1-a][2,6]naphthyridine]-1',5',7'(2'H,8'H)-trione level at 10 mg/kg, po by LC-MS/MS method. The settings on record: in vivo. The arrangement: dose 10 mg/kg, route oral, time infinity. In kind it is ADME, organism-based, Canis lupus familiaris. The method, boiled down: (§2)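 Portal vein-cannulated dogs received the prodrugs orally at doses normalized to 10 mg/kg of the parent molecule. Prodrug and parent concentrations were determined in plasma collected from the portal and jugular veins, and AUC was derived for each analyte at each site.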

A short description of data set [8]: AUC (0 to infinity) in portal vein of portal vein-cannulated beagle dog at 10 mg/kg, po by LC-MS/MS method. In kind it is ADME, organism-based, Canis lupus familiaris. The arrangement: dose 10 mg/kg, time infinity, route oral. The method, boiled down: as §2
Data set [9] in a line: AUC (0 to infinity) in jugular vein of portal vein-cannulated beagle dog assessed as (1R,2S,5R)-8'-(3-chloro-4-fluorobenzyl)-6'-hydroxy-1-(hydroxymethyl)-2'-methyl-9',10'-dihydro-1'H-spiro[bicyclo[3.1.0]hexane-2,3'-imidazo[5,1-a][2,6]naphthyridine]-1',5',7'(2'H,8'H)-trione level at 10 mg/kg, po by LC-MS/MS method. It counts as ADME, organism-based, Canis lupus familiaris. The arrangement: dose 10 mg/kg, time infinity, route oral. The settings on record: in vivo. The procedure, abridged: as §2

Data set [10] concerns Canis familiaris. As to the kind of experiment: AUC (0 to infinity) in beagle dog assessed as (1R,2S,5R)-8'-(3-chloro-4-fluorobenzyl)-6'-hydroxy-1-(hydroxymethyl)-2'-methyl-9',10'-dihydro-1'H-spiro[bicyclo[3.1.0]hexane-2,3'-imidazo[5,1-a][2,6]naphthyridine]-1',5',7'(2'H,8'H)-trione level at 30 mg/kg, po by LC-MS/MS method. In kind it is ADME, organism-based, Canis lupus familiaris. The arrangement: dose 30 mg/kg, route oral, time infinity. The settings on record: in vivo. The method, boiled down: as §1

Data set [11] in a line: Permeability in LLC-PK1 cells at 1 uM incubated for 3 hrs by LC-MS/MS method. The conditions noted are these: pig, read-out: permeability. In kind it is ADME, cell-based, Sus scrofa.
The nature of data set [12]: AUC (0 to infinity) in jugular vein of portal vein-cannulated beagle dog at 10 mg/kg, po by LC-MS/MS method. The arrangement: dose 10 mg/kg, time infinity, route oral. It counts as ADME, organism-based, Canis lupus familiaris. The procedure, abridged:
as §2

Data set [13] deals with Canis familiaris. Kind of data set: AUC (0 to infinity) in beagle dog assessed as c(1R,2S,5R)-8'-(3-chloro-4-fluorobenzyl)-6'-hydroxy-1-(hydroxymethyl)-2'-methyl-9',10'-dihydro-1'H-spiro[bicyclo[3.1.0]hexane-2,3'-imidazo[5,1-a][2,6]naphthyridine]-1',5',7'(2'H,8'H)-trione evel at 2 mg/kg, po by LC-MS/MS method. It counts as ADME, organism-based, Canis lupus familiaris. The arrangement: dose 2 mg/kg, route oral, time infinity. The settings on record: in vivo. The procedure, abridged: as §1

Data set [14] in a line: Permeability in MDCK2 cells at 1 uM incubated for 3 hrs by LC-MS/MS method. It counts as ADME, cell-based, Canis lupus familiaris, MDCK-II. The conditions noted are these: dog, MDCK; read-out: permeability.
Data set [15] is described as follows: (§3) AUC (0 to infinity) in beagle dog at 2 mg/kg, po by LC-MS/MS method. In kind it is ADME, organism-based, Canis lupus familiaris. The arrangement: dose 2 mg/kg, route oral, time infinity. The settings on record: beagle, in vivo.
The nature of data set [16]: Plasma clearance in Wistar-Hanover rat at 0.2 mg/kg, iv by LC-MS/MS method. It counts as ADME, organism-based.
For data set [17], the system named is Canis familiaris. The description is as §3. In kind it is ADME, organism-based, Canis lupus familiaris. The arrangement: dose 2 mg/kg, route oral, time infinity. The conditions noted are these: in vivo.
A short description of data set [18]: Volume of distribution at steady state in Wistar-Hanover rat at 0.2 mg/kg, iv by LC-MS/MS method. It counts as ADME, organism-based. The conditions noted are these: in vivo, read-out: Vdss.
Data set [19] concerns Human immunodeficiency virus 1. As to the kind of experiment: Resistance index, ratio of IC50 for antiviral activity against HIV1 expressing integrase Q148R mutant to IC50 for antiviral activity against HIV1 expressing wild type integrase. In kind it is functional. The procedure, abridged: (§4)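 Fold shift computed as the inflection point (IP) against mutant HIV-1 divided by the IP against wild-type virus. Both IPs come from a kinetic HIV replication (viral kinetics) potency assay run in 50% normal human serum (NHS).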

In data set [20] the test system is Canis familiaris. As to the kind of experiment: Oral bioavailability in beagle dog at 2 mg/kg by LC-MS/MS method. In kind it is ADME, organism-based, Canis lupus familiaris. The settings on record: in vivo.
Data set [21] can be described thus: Oral bioavailability in Wistar-Hanover rat at 2 mg/kg by LC-MS/MS method. It counts as ADME, organism-based. The settings on record: in vivo.
Data set [22] concerns Human immunodeficiency virus 1. Kind of data set: Resistance index, ratio of IC50 for antiviral activity against HIV1 expressing integrase Y143R mutant to IC50 for antiviral activity against HIV1 expressing wild type integrase. It counts as functional. The method, boiled down:
as §4

Data set [23] in a line: Half life in beagle dog at 0.5 mg/kg, iv by LC-MS/MS method. The conditions noted are these: in vivo.
Data set [24] concerns Human immunodeficiency virus 1. As to the kind of experiment: Resistance index, ratio of IC50 for antiviral activity against HIV1 expressing integrase E92Q mutant to IC50 for antiviral activity against HIV1 expressing wild type integrase. In kind it is functional. The method, boiled down:
as §4

A short description of data set [25]: Volume of distribution at steady state in beagle dog at 0.5 mg/kg, iv by LC-MS/MS method. The settings on record: in vivo, read-out: Vdss. It counts as ADME, organism-based, Canis lupus familiaris.
Data set [26] can be described thus: AUC (0 to infinity) in Wistar-Hanover rat at 2 mg/kg, po by LC-MS/MS method. The arrangement: dose 2 mg/kg, route oral, time infinity. The conditions noted are these: in vivo. It counts as ADME, organism-based.
The nature of data set [27]: Half life in Wistar-Hanover rat at 0.2 mg/kg, iv by LC-MS/MS method. The conditions noted are these: in vivo.

≈ marks a conversion by molar mass, not a printed value. Some results are limits rather than exact numbers.

Broadly, the AUC is the area under the concentration-time curve, a measure of exposure. One may read the amount remaining as the share of the starting amount still present when the sample was taken. One may read the solubility as how much of the substance goes into solution per volume. Higher therefore signals much dissolved substance. The AUC(0-inf) is the area under the concentration-time curve extrapolated to infinity. Usually clearance stands for the volume of plasma or blood freed of the substance per unit of time. Low values mean inefficient removal, high ones efficient removal. Usually bioavailability stands for the share of a dose that reaches the circulation, judged against a reference dose that is usually intravenous. Low readings indicate little systemic uptake, high ones much systemic uptake. Usually half-life stands for the time needed for the level to fall by half in the phase considered.

For `CC(C)OC(=O)OCOc1c2c(c3n(c1=O)[C@@]1(CC[C@H]4C[C@H]41)N(C[C@H](C)OP(=O)(O)O)C3=O)CCN(Cc1ccc(F)c(Cl)c1)C2=O`, the AUC with Canis familiaris [1] is 570 µM·h. Further, the amount remaining at 4 h in data set [2] and in [4] was more than 98% throughout. This compound yielded a solubility at 4 h in data set [3] of more than 2000 µg/mL. Also, in [5], the IP is recorded as more than 4200 nM.
In the case of `Cc1nnc(C(=O)NC(C)(C)c2nc(C(=O)NCc3ccc(F)cc3)c(O)c(=O)n2C)o1`, the IP in data set [6] is reported as 53 nM; in data set [5] it was 9 nM.
With `CC(C)OC(=O)OCOc1c2c(c3n(c1=O)[C@]1(CC[C@@H]4C[C@@]41CO)N(C)C3=O)CCN(Cc1ccc(F)c(Cl)c1)C2=O`, the AUC in [7] is 27.3 µM·h; in data set [9], 30.4 µM·h; in the data set with Canis familiaris [10] it was 284 µM·h; in the data set on Canis familiaris [13] it was 5 µM·h. In addition, the share remaining at 4 h in [2] and in data set [4] was more than 98% each time. Besides, the AUC(0-inf) in data set [8] is 2.55 µM·h; in data set [12], 0.037 µM·h. The solubility at 4 h in [3] came out at 500 µg/mL (≈ 828 µM). Besides, the figures for the Papp at 3 h, 1 µM in data set [11] and in data set [14] were 26.5 ×10⁻⁶ cm/s and 19.7 ×10⁻⁶ cm/s, respectively. The compound further displayed an IP in data set [5] of 16 nM.
On to `C[C@@H](CN1C(=O)c2c3c(c(O)c(=O)n2[C@@]12CC[C@H]1C[C@H]12)C(=O)N(Cc1ccc(F)c(Cl)c1)CC3)OP(=O)(O)O`, for which the total exposure AUC(0-inf) in data set [15] came to 6.8 µM·h. In addition, the fraction remaining at 4 h in [2] and in data set [4] was more than 98% in each case. The compound also gave a solubility at 4 h in data set [3] of 2300 µg/mL (≈ 3950 µM). Besides, the IP in data set [5] came to 1580 nM.
In data set [16], `O=C1N[C@]2(CC[C@H]3C[C@H]32)n2c1c1c(c(O)c2=O)C(=O)N(Cc2ccc(F)c(Cl)c2)CC1` came in with a clearance of 0.12 mL/min/kg. Also, the AUC with Canis familiaris [17] was 47 µM·h. Moreover, the results for the Vd in data set [18] and in [25] were 0.12 L/kg and 0.19 L/kg, respectively. Also, the “Ratio IC50” value was 5 in data set [19], 1 in [22] and 3 in [24]. In the data set with Canis familiaris [20], this compound displayed an F of 27%. In [21], this compound had a bioavailability of 29%. Further, the IP in [6] is on record as 600 nM; in [5] it was 2.5 nM. Further, the half-life was 16 h in [23] and 14 h in [27]. The compound further displayed an AUC(0-inf) in data set [26] of 189 µM·h.
